A short description of data set [1]: Phototoxicity in mouse B16F10 cells assessed as cell viability after 24 hrs followed by irradiation with diode laser at 10 J/cm'2 measured after 24 hrs by cell counting kit-8 based spectrophotometric analysis. In kind it is functional, B16-F10. Conditions: Mus musculus, B16-F10, light or radiation study, 24 h. An outline of the steps: (§1)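 Phototoxicity by CCK-8. Cells loaded with a range of compound concentrations for 24 h at 37 °C, irradiated with a 678 nm diode laser at 10 J/cm², then incubated a further 24 h. Viability read as absorbance at 450 nm after 1.5 h with CCK-8.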

A short description of data set [2]: Dark toxicity in mouse B16F10 cells assessed as cell viability after 48 hrs by cell counting kit-8 based spectrophotometric analysis. Conditions: mouse, B16F10 cells. On the set-up: species or system B16-F10. An outline of the steps:
(§2)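 CCK-8 dark toxicity. 5×10^3 cells seeded in 10% FBS medium (A375 in DMEM, B16-F10 in RPMI 1640). Exposed to graded compound concentrations for 48 h at 37 °C, kept in the dark. Fresh medium and CCK-8 added for 1.5 h, then absorbance read at 450 nm to give IC50. Ratio is dark IC50 over IC50 under light.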

A short description of data set [3]: Ratio of IC50 for dark toxicity to IC50 for phototoxicity in human A375 cells. It counts as cell-based, A-375. Conditions: A375 cells, read-out: Ratio IC50. An outline of the steps:
as §2

Data set [4] relates to A-375. The data set is described as follows: Phototoxicity in human A375 cells assessed as cell viability after 24 hrs followed by irradiation with diode laser at 10 J/cm'2 measured after 24 hrs by cell counting kit-8 based spectrophotometric analysis. In kind it is functional. Conditions: Homo sapiens, A-375, light or radiation study, 24 h. An outline of the steps: as §1
For orientation: Tetrazolium assays rely on reduction of a dye to a coloured formazan, in cell work by metabolically active cells.

Data set [5] is described as follows: Dark toxicity in human A375 cells assessed as cell viability after 48 hrs by cell counting kit-8 based spectrophotometric analysis. The arrangement: species or system A-375. Conditions: human, A375 cells. An outline of the steps:
as §2

Data set [6] can be described thus: Ratio of IC50 for dark toxicity to IC50 for phototoxicity in mouse B16F10 cells by cell counting kit-8 based spectrophotometric analysis. The arrangement: species or system B16-F10. Conditions: B16F10 cells, read-out: Ratio IC50. An outline of the steps:
as §2

The next data set deals with B16-F10. The data set is described as follows: Phototoxicity in mouse B16F10 cells assessed as reduction in cell surviving fraction by irradiation with diode laser at 10 J/cm'2 after 24 hrs by cell counting kit-8 based spectrophotometric analysis. It counts as functional. An outline of the steps:
(§3)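 Survival fraction after PDT. Cells held 24 h at 2 µM or 0.2 µM, irradiated at 678 nm with 10 J/cm², then cultured another 24 h. Viability measured by CCK-8 at 450 nm.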

The nature of data set [7]: Dark toxicity in mouse B16F10 cells assessed as reduction in cell surviving fraction at 50 to 300 uM after 48 hrs by cell counting kit-8 based spectrophotometric analysis. Conditions: b16-f10, 48 h. An outline of the steps:
(§4)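 Survival fraction measured in the dark by CCK-8 after 48 h exposure at 37 °C to 300 µM or 50 µM. Cells were in 10% FBS medium (A375 in DMEM, B16-F10 in RPMI 1640). Viability read as absorbance at 450 nm after 1.5 h with CCK-8.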

In data set [8] the test system is A-375. The data set is described as follows: Phototoxicity in human A375 cells assessed as reduction in cell surviving fraction by irradiation with diode laser at 10 J/cm'2 after 24 hrs by cell counting kit-8 based spectrophotometric analysis. It counts as functional. An outline of the steps:
as §3

Data set [9] concerns A-375. The data set is described as follows: Dark toxicity in human A375 cells assessed as reduction in cell surviving fraction at 50 to 300 uM after 48 hrs by cell counting kit-8 based spectrophotometric analysis. Conditions: a-375, 48 h. An outline of the steps: as §4

pIC50: −log10 of the molar value.

In general, pIC50 refers to the IC50 on a negative log10 scale, so that one unit is a factor of ten. The term IC50 denotes the concentration that gives 50% inhibition. As to `CCC1=C(C)c2cc3[nH]c(cc4nc(c(C(=O)OC)c5[nH]c(cc1n2)c(C)c5C(=O)OC)C(CCC(=O)N[C@@H](CCC(=O)O)C(=O)O)=C4C)[C@@]1(C)C3=CC=C(C(=O)OC)[C@H]1C(=O)OC`, the pIC50 was 5.39 in [1] and 5.15 in the data set with A-375 [4]. In addition, the IC50 at 48 h turned out to be 224 µM in [2] and 286 µM in [5]. For the same molecule, the selectivity ratio came out at 40.3 in data set [3] and 55.3 in data set [6].
Regarding `CCC1=C(C)c2cc3[nH]c(cc4nc(c(C(=O)OC)c5[nH]c(cc1n2)c(C)c5C(=O)OC)C(CCC(=O)O)=C4C)[C@@]1(C)C3=CC=C(C(=O)OC)[C@H]1C(=O)OC`, the pIC50 in [1] is 6.04; with A-375 [4] it was 5.83. Also, the IC50 at 48 h in data set [2] was 15.3 µM; in data set [5] it was 22.8 µM. In addition, the selectivity ratio in [3] was 15.5; in [6] it was 16.7.
For the molecule `C=Cc1c(C)c2cc3nc(c(C(=O)OC)c4[nH]c(cc5nc(cc1[nH]2)C(C)=C5CC)c(C)c4C(=O)OC)[C@@H](CCC(=O)N[C@@H](CCC(=O)O)C(=O)O)[C@@H]3C`, the Activity result in the data set on B16-F10 is “Dose-dependent effect”; in data set [7] it was “Non-toxic”; in the data set with A-375 [8], “Dose-dependent effect”; in the data set on A-375 [9] it was “Non-toxic”. In addition, the pIC50 was 5.91 in data set [1] and 5.81 with A-375 [4]. The IC50 at 48 h in data set [2] was 284 µM; in data set [5] it was > 300 µM. Moreover, the selectivity ratio is > 195 in data set [3] and 233 in data set [6].
In the case of `CCC1=C(C)c2cc3[nH]c(cc4nc(c(C(=O)OC)c5[nH]c(cc1n2)c(C)c5C(=O)OC)C(CCC(=O)N[C@@H](CC(=O)O)C(=O)O)=C4C)[C@@]1(C)C3=CC=C(C(=O)OC)[C@H]1C(=O)OC`, the pIC50 in data set [1] was 5.64; with A-375 [4], 5.52. Moreover, the IC50 at 48 h in [2] was 271 µM; in [5], > 300 µM. Also, the selectivity ratio is > 99.3 in data set [3] and 118 in [6].

Values taken from ChEMBL document CHEMBL3822438, “Chlorin p6-Based Water-Soluble Amino Acid Derivatives as Potent Photosensitizers for Photodynamic Therapy” (J Med Chem, 2016).
